Reference: ChEMBL document CHEMBL1126288, “Pyrimido[1,6-a]benzimidazoles: a new class of DNA gyrase inhibitors” (1992)
Converted amounts (≈) assume the structure as drawn.

How the values were obtained:
[1] = molecular target: DNA gyrase (Escherichia coli) (UniProt P0AES6+P0AES4); assay: Inhibitory activity against Escherichia coli DNA gyrase (represented as MNEC); format: protein-complex assay
Summary of the method: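 Supercoiling assay. Gyrase subunits mixed equimolar and reconstituted to A2B2 for 30 min at 25 °C. Compound 0.1–100 µg/mL, 37 °C, 30 min. Read on 0.8% agarose gel; MNEC = highest concentration leaving all DNA fully supercoiled.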

Staphylococcus aureus = assay: In vitro for antibacterial activity against Staphylococcus aureus 887; format: functional
Bacillus subtilis = assay: In vitro for antibacterial activity against Bacillus subtilis ATCC 585369; format: functional
Escherichia coli [2] = assay: In vitro for antibacterial activity against Escherichia coli B (Ec(B)); format: functional
Micrococcus luteus = assay: In vitro for antibacterial activity against Micrococcus luteus ATCC 8340; format: functional
Escherichia coli [3] = assay: In vitro for antibacterial activity against Escherichia coli 1527E (Ec(C)); format: functional
Pseudomonas aeruginosa = assay: In vitro for antibacterial activity against Pseudomonas aeruginosa 799/61; format: functional
Enterobacter cloacae = assay: In vitro for antibacterial activity against Enterobacter cloacae P99; format: functional
Klebsiella oxytoca = assay: In vitro for antibacterial activity against Klebsiella oxytoca 1082E; format: functional
Escherichia coli [4] = assay: In vitro for antibacterial activity against Escherichia coli 1346 (Ec(A)); format: functional
[5] = tested on: Staphylococcus haemolyticus; assay: In vitro for antibacterial activity against Staphylococcus haemolyticus 75 (quinolone-resistant); format: functional

Compound	MNEC [1] [µg/mL]	MIC (Staphylococcus aureus) [µg/mL]	MIC (Bacillus subtilis) [µg/mL]	MIC (Escherichia coli [2]) [µg/mL]	MIC (Micrococcus luteus) [µg/mL]	MIC (Escherichia coli [3]) [µg/mL]	MIC (Pseudomonas aeruginosa) [µg/mL]	MIC (Enterobacter cloacae) [µg/mL]	MIC (Klebsiella oxytoca) [µg/mL]	MIC (Escherichia coli [4]) [µg/mL]	MIC [5] [µg/mL]
CCn1c2cc(N3CCNCC3)c(F)cc2n2c(=O)[nH]c(=O)cc12	1	> 64	64 (≈ 193 µM)	8 (≈ 24.1 µM)	> 64	> 64	> 64	64 (≈ 193 µM)	> 64	16 (≈ 48.3 µM)	
CNn1c(=O)cc2n(C3CC3)c3cc(N4CCNCC4)c(F)cc3n2c1=O	0.1	16 (≈ 43 µM)	8 (≈ 21.5 µM)	0.5 (≈ 1.34 µM)	128 (≈ 344 µM)	8 (≈ 21.5 µM)	32 (≈ 85.9 µM)	4 (≈ 10.7 µM)	8 (≈ 21.5 µM)	1 (≈ 2.69 µM)	128 (≈ 344 µM)
O=c1cc2n(C3CC3)c3cc(N4CCNCC4)c(F)cc3n2c(=O)[nH]1	0.2	> 32	8 (≈ 23.3 µM)	0.5 (≈ 1.46 µM)	> 32	8 (≈ 23.3 µM)	32 (≈ 93.2 µM)	8 (≈ 23.3 µM)	16 (≈ 46.6 µM)	2 (≈ 5.82 µM)	
CCn1c2cc(N3CCN(C)CC3)c(F)cc2n2c(=O)nc(N)cc12	> 10	> 32	> 32	> 32	> 32	> 32	> 32	> 32	> 32	> 32	> 32
CN1CCN(c2cc3c(cc2F)n2c(=O)[nH]c(=O)cc2n3C2CC2)CC1	1	16 (≈ 44.8 µM)	4 (≈ 11.2 µM)	0.25 (≈ 0.7 µM)	> 32	2 (≈ 5.6 µM)	32 (≈ 89.5 µM)	4 (≈ 11.2 µM)	8 (≈ 22.4 µM)	2 (≈ 5.6 µM)	> 32
CCn1c2cc(N3CCN(C)CC3)c(F)cc2n2c(=O)n(O)c(=O)cc12	1	16 (≈ 44.3 µM)	8 (≈ 22.1 µM)	1 (≈ 2.77 µM)	16 (≈ 44.3 µM)	4 (≈ 11.1 µM)	2 (≈ 5.53 µM)	2 (≈ 5.53 µM)	4 (≈ 11.1 µM)	2 (≈ 5.53 µM)	16 (≈ 44.3 µM)
CN1CCN(c2c(F)cc3c(=O)c(C(=O)O)cn(CCF)c3c2F)CC1 [FLEROXACIN]		2 (≈ 5.42 µM)	0.5 (≈ 1.35 µM)	0.06 (≈ 0.162 µM)	16 (≈ 43.3 µM)	0.06 (≈ 0.162 µM)	0.5 (≈ 1.35 µM)	0.12 (≈ 0.325 µM)	0.12 (≈ 0.325 µM)	0.12 (≈ 0.325 µM)	32 (≈ 86.6 µM)
CCn1c2cc(N3CCNCC3)c(F)cc2n2c(=O)n(O)c(=O)cc12	1	> 64	32 (≈ 92.1 µM)	8 (≈ 23 µM)	32 (≈ 92.1 µM)	32 (≈ 92.1 µM)	4 (≈ 11.5 µM)	8 (≈ 23 µM)	16 (≈ 46.1 µM)	8 (≈ 23 µM)	> 64
CN1CCN(c2cc3c(cc2F)n2c(=O)n(O)c(=O)cc2n3C2CC2)CC1	1	4 (≈ 10.7 µM)	2 (≈ 5.36 µM)	< 0.03	32 (≈ 85.7 µM)	0.12 (≈ 0.321 µM)	2 (≈ 5.36 µM)	0.12 (≈ 0.321 µM)	0.25 (≈ 0.67 µM)	< 0.03	32 (≈ 85.7 µM)
CCn1cc(C(=O)O)c(=O)c2cc(F)c(N3CCNCC3)cc21 [NORFLOXACIN]		4 (≈ 12.5 µM)	1 (≈ 3.13 µM)	0.12 (≈ 0.376 µM)	32 (≈ 100 µM)	0.12 (≈ 0.376 µM)	1 (≈ 3.13 µM)	0.25 (≈ 0.783 µM)	0.25 (≈ 0.783 µM)	0.12 (≈ 0.376 µM)	> 64
CN(C)n1c(=O)cc2n(C3CC3)c3cc(N4CCNCC4)c(F)cc3n2c1=O	0.5	16 (≈ 41.4 µM)	4 (≈ 10.4 µM)	1 (≈ 2.59 µM)	> 128	32 (≈ 82.8 µM)	64 (≈ 166 µM)	32 (≈ 82.8 µM)	32 (≈ 82.8 µM)	8 (≈ 20.7 µM)	> 128
Nn1c(=O)cc2n(C3CC3)c3cc(N4CCNCC4)c(F)cc3n2c1=O	0.2	64 (≈ 179 µM)	4 (≈ 11.2 µM)	0.25 (≈ 0.698 µM)	> 64	2 (≈ 5.58 µM)	8 (≈ 22.3 µM)	2 (≈ 5.58 µM)	4 (≈ 11.2 µM)	1 (≈ 2.79 µM)	> 64
CCn1c2cc(N3CCN(C)CC3)c(F)cc2n2c(=O)[nH]c(=O)cc12	2	> 32	16 (≈ 46.3 µM)	2 (≈ 5.79 µM)	> 32	32 (≈ 92.7 µM)	> 32	16 (≈ 46.3 µM)	> 32	16 (≈ 46.3 µM)	
O=c1cc2n(C3CC3)c3cc(N4CCNCC4)c(F)cc3n2c(=O)n1O	1	> 64	4 (≈ 11.1 µM)	< 0.25	8 (≈ 22.3 µM)	2 (≈ 5.57 µM)	2 (≈ 5.57 µM)	1 (≈ 2.78 µM)	1 (≈ 2.78 µM)	< 0.25	> 64
CCn1c2cc(N3CCNCC3)c(F)cc2c2c(N)ncnc21	5	> 128		16 (≈ 50.9 µM)		> 128	> 128	> 128	> 128	64 (≈ 204 µM)	> 128
